What was measured:
Rattus norvegicus [1] = assay: Concentration was measured in lungs tissue of unfasted Fischer 344 rats administered intravenously after 30 minute (radiolabeled with [123I]-; type: ADME, organism-based, Lung; settings: in vivo, iv, 0.5 h
Rattus norvegicus [2] = assay: Concentration was measured in kidney tissue of unfasted Fischer 344 rats administered intravenously after 4 hr (radiolabeled with [123I]-; type: ADME, organism-based; settings: in vivo, iv
Rattus norvegicus [3] = assay: Concentration was measured in tissue of unfasted Fischer 344 rats administered intravenously after 60 minute (radiolabeled with [123I]-; type: ADME, organism-based; settings: in vivo, iv, 1 h
Rattus norvegicus [4] = assay: Concentration was measured in liver tissue of unfasted Fischer 344 rats administered intravenously after 4 hr (radiolabeled with [123I]-; type: ADME, organism-based; settings: in vivo, iv
Rattus norvegicus [5] = assay: Concentration was measured in heart tissue of unfasted Fischer 344 rats administered intravenously after 30 minutes (radiolabeled with [125I]-; type: ADME, organism-based; settings: in vivo, iv, 0.5 h
Method in brief: (§1)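 Female Fischer 344 rats, 10-12 weeks old, 170-200 g, with food and water ad libitum. The 125I-fatty acid was taken up in ethanol, added dropwise to stirred 6% BSA at ~40 °C (final ethanol 10%), filtered, and given as 0.5 mL via lateral tail vein under ether anesthesia. Rats were killed by cervical fracture; blood was taken by cardiac puncture. Organs were rinsed, blotted, weighed and gamma-counted against injectate standards to give %ID/g. Five rats per time point.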

Rattus norvegicus [6] = assay: Concentration was measured in thyroid tissue of unfasted Fischer 344 rats administered intravenously after 5 minute (radiolabeled with [125I]-; type: ADME, organism-based, Thyroid gland; settings: in vivo, iv, 5 min
Method in brief: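 Female Fischer 344 rats, 10–12 weeks old (170–200 g), with food and water ad libitum, five per time point. The radioiodinated fatty acid was dissolved in ethanol, added to 6% BSA at ~40 °C (final 10% ethanol), filtered, and injected into a lateral tail vein (0.5 mL) under ether anesthesia. Blood was taken by cardiac puncture; organs were rinsed, blotted, weighed and gamma-counted against injectate standards. Output is % injected dose/g.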

Rattus norvegicus [7] = assay: Concentration was measured in kidney tissue of unfasted Fischer 344 rats administered intravenously after 30 minute (radiolabeled with [125I]-; type: ADME, organism-based; settings: in vivo, iv, 0.5 h; method in brief: as §1
Rattus norvegicus [8] = assay: Concentration was measured in lungs tissue of unfasted Fischer 344 rats administered intravenously after 60 minute (radiolabeled with [125I]-; type: ADME, organism-based, Lung; settings: in vivo, iv, 1 h; method in brief: as §1
Rattus norvegicus [9] = assay: Concentration was measured in heart tissue of unfasted Fischer 344 rats administered intravenously after 60 minute (radiolabeled with [125I]-; type: ADME, organism-based; settings: in vivo, iv, 1 h; method in brief: as §1
Rattus norvegicus [10] = assay: Concentration was measured in lungs tissue of unfasted Fischer 344 rats administered intravenously after 4 hr (radiolabeled with [125I]-; type: ADME, organism-based, Lung; settings: in vivo, iv
Rattus norvegicus [11] = assay: Concentration was measured in thyroid tissue of fasted Fischer 344 rats administered intravenously after 30 minute (radiolabeled with [123I]-; settings: in vivo, iv, 0.5 h
Rattus norvegicus [12] = assay: Concentration was measured in mean heart/blood tissue of unfasted Fischer 344 rats administered intravenously after 4 hr (radiolabeled with [125I]-; type: ADME, organism-based; settings: other tissue, iv
Rattus norvegicus [13] = assay: Concentration was measured in liver tissue of unfasted Fischer 344 rats administered intravenously after 5 minute (radiolabeled with [123I]-; type: ADME, organism-based; settings: in vivo, iv, 5 min
Rattus norvegicus [14] = assay: Concentration was measured in thyroid tissue of unfasted Fischer 344 rats administered intravenously after 5 minute (radiolabeled with [123I]-; type: ADME, organism-based, Thyroid gland; settings: in vivo, iv, 5 min
Rattus norvegicus [15] = assay: Concentration was measured in blood tissue of unfasted Fischer 344 rats administered intravenously after 5 minute (radiolabeled with [123I]-; type: ADME, organism-based; settings: in vivo, iv, 5 min
Rattus norvegicus [16] = assay: Concentration was measured in blood tissue of unfasted Fischer 344 rats administered intravenously after 60 minute (radiolabeled with [125I]-; type: ADME, organism-based; settings: in vivo, iv, 1 h; method in brief: as §1
Rattus norvegicus [17] = assay: Concentration was measured in blood tissue of unfasted Fischer 344 rats administered intravenously after 30 minute (radiolabeled with [125I]-; type: ADME, organism-based; settings: in vivo, iv, 0.5 h, in the assay text read “fasted” for “unfasted”

Distribution (Rattus norvegicus [1]): 1.32% | Distribution (Rattus norvegicus [2]): 0.95% | Distribution (Rattus norvegicus [3]): 2.62% | Distribution (Rattus norvegicus [4]): 1.83% | Distribution (Rattus norvegicus [5]): 3.32% | Distribution (Rattus norvegicus [6]): 16.7% | Distribution (Rattus norvegicus [7]): 0.91% | Distribution (Rattus norvegicus [8]): 0.89% | Distribution (Rattus norvegicus [9]): 2.56% | Distribution (Rattus norvegicus [10]): 0.81% | Distribution (Rattus norvegicus [11]): 65.3% | Distribution (Rattus norvegicus [12]): 2.6% | Distribution (Rattus norvegicus [13]): 4.87% | Distribution (Rattus norvegicus [14]): 22.5% | Distribution (Rattus norvegicus [15]): 0.74% | Distribution (Rattus norvegicus [16]): 0.63% | Distribution (Rattus norvegicus [17]): 0.77%
Structure (SMILES): CC(CCCCCCCCCCCCCC/C=C/I)CC(=O)O.O=C(O)CCCCCCCCCCCCCCCC/C=C/I (configuration not stated)
